“Also recorded” adds a separate entry of the source.
What was measured:
[1] = molecular target: tubulin (Trypanosoma brucei rhodesiense, UniProt P04106+P04107); assay: Tubulin polymerization in T. brucei cells; format: cell-based; conditions: 12 h treatment, different doses, western blot vs DMSO
How it was run: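 Bloodstream-form T. b. brucei Lister 427 (HMI-9, 10% FBS, 37°C, 7.5% CO2) treated 12 h with varying doses in 0.5% DMSO; washed in TDB with protease inhibitors, lysed 5 min at 4°C in Pipes pH 6.8/EGTA/MgCl2/0.15% Triton X-100/glycerol; 15,000 g 30 min spin separated soluble (non-polymerized) supernatant from pellet, RIPA-boiled (polymerized). Equal cell-equivalent fractions blotted with anti-tubulin antibody.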

[2] = test system: T. b. brucei Lister 427 cells; assay: T. brucei cell viability analysis; format: cell-based, Trypanosoma brucei brucei; conditions: IC50 mammalian cells / IC50 T. brucei
How it was run: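 Index is mammalian-cell IC50 divided by T. brucei IC50. Parasite arm: bloodstream-form Lister 427 in HMI-9/10% FBS, 37°C, 7.5% CO2; 5,000 cells, compound with 0.1% DMSO, 48 h; MTS 3 h, A490. Mammalian arm: HEK293 or RAW264.7 in RPMI1640/10% FBS, 3000 cells seeded 24 h, compound 48 h; MTT 3 h, A570. Quadruplicates normalized, dose–response fitted.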

[3] = test system: T. b. brucei Lister 427 cells; conditions: earlier study, cited from earlier work

tubulin, sequence (P04107 whole entry): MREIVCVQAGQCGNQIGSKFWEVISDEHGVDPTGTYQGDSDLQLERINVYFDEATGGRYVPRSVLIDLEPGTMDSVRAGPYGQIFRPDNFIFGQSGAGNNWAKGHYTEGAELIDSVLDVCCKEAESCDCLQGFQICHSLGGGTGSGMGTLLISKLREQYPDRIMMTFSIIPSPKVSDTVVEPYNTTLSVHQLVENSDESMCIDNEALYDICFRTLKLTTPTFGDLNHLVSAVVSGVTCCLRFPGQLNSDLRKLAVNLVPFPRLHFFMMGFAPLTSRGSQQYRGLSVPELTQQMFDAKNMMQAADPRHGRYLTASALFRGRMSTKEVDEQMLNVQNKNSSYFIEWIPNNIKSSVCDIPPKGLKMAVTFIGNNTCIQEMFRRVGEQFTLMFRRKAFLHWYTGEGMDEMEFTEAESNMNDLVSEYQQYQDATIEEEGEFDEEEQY
tubulin, sequence (P04106 whole entry): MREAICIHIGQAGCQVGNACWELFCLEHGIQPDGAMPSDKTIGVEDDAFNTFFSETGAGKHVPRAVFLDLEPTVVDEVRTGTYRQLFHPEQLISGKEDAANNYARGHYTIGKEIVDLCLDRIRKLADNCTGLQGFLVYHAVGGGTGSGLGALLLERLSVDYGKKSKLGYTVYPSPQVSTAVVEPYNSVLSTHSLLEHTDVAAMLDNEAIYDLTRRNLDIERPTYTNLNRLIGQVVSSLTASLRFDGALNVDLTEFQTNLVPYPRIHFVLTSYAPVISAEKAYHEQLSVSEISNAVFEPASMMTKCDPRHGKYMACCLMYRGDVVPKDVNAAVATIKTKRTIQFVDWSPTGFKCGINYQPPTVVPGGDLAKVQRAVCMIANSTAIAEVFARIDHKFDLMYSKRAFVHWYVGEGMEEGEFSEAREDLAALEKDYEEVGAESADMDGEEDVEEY

| Compound | effect on tubulin polymerization in T. brucei cells [1] | selectivity index (mammalian cell line not given) [2] | selectivity index ([3]; IC50 human cell growth / IC50 T. brucei cell growth) | IC50 to inhibit trypanosomal cell proliferation [3] |
| --- | --- | --- | --- | --- |
| Cc1cc(NC(=O)c2cc(C(F)(F)F)cc(C(F)(F)F)c2)ccc1NS(C)(=O)=O [Compound 5, N-(4-(Methylsulfonamido)-3-Methylphenyl)-3,5-Bis(Trifluoromethyl)Benzamide] | profound effect on tubulin function; also recorded: decreased the amount of polymerized tubulin in a dose-dependent manner; also recorded: inhibit the tubulin polymerization in T. brucei cells | above 50 |  |  |
| Cc1cc(NC(=O)c2cc(C(F)(F)F)cc(C(F)(F)F)c2)ccc1NS(=O)(=O)C(F)(F)F [Compound 15, N-(3-Methyl-4-Trifluoromethanesulfonylamino-Phenyl)-3,5-Bis-Trifluoromethyl-Benzamide] |  |  | around 7000 | 70 nM |
| CCS(=O)(=O)Nc1ccc(NC(=O)c2ccc(Cl)c([N+](=O)[O-])c2)cc1Cl [Compound 39, 4-Chloro-N-(3-Chloro-4-(Ethylsulfonamido)-Phenyl)-3-Nitrobenzamide] |  | below 50 |  |  |
| CCS(=O)(=O)Nc1ccc(NC(=O)c2cc(C(F)(F)F)cc(C(F)(F)F)c2)cc1Cl [Compound 40, N-(3-Chloro-4-(Ethylsulfonamido)Phenyl)-3,5-Bis(Trifluoromethyl)Benzamide] |  | below 50 |  |  |
| N#Cc1ccc(C(=O)Nc2ccc(NS(=O)(=O)C(F)(F)F)c(F)c2)cc1 [Compound 57, 4-Cyano-N-(3-Fluoro-4-(Trifluoromethylsulfonamido)Phenyl)Benzamide] | decreased the amount of polymerized tubulin in a dose-dependent manner; also recorded: inhibit the tubulin polymerization in T. brucei cells |  |  |  |

Source: article PMC6531046 (Bioorganic & medicinal chemistry, 2019)
